pIC50: −log10 of the molar value.
Target: T1, Sarcoplasmic/endoplasmic reticulum calcium ATPase 1 (Homo sapiens, UniProt O14983)
Assay: Inhibitory activity against sarco- endoplasmic reticulum calcium-ATPase
Target sequence in this assay (O14983 whole entry): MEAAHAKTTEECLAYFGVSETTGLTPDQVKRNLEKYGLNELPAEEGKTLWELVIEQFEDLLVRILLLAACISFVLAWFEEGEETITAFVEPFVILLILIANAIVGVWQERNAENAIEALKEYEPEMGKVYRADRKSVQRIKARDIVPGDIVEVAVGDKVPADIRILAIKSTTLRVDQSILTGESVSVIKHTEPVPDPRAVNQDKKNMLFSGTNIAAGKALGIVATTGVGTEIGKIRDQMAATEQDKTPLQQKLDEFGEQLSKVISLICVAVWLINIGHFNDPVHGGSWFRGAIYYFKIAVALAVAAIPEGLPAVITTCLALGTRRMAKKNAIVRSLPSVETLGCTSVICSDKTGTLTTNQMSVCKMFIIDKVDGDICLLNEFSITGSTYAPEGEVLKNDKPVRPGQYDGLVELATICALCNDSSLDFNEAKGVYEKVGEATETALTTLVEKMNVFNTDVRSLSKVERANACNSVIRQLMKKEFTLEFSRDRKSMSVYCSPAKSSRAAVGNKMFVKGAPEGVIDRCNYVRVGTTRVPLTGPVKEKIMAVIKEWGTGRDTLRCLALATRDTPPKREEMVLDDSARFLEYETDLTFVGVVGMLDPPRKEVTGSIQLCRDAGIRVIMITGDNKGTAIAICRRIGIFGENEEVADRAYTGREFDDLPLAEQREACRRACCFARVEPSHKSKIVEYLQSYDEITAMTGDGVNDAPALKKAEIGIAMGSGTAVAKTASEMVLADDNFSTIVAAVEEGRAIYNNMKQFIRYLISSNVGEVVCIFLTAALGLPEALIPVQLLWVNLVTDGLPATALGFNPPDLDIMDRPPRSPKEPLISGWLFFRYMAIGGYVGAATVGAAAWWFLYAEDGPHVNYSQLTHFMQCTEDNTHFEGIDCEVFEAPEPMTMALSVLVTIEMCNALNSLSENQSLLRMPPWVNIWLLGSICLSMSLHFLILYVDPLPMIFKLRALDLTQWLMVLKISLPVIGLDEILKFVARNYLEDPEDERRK

SMILES | pIC50
CCCCCCCC(=O)O[C@@H]1C(=O)C(C)=C2[C@H]1[C@@](C)(OC(C)=O)C[C@H](OC(=O)CCCCCCCCCCC(=O)O)[C@@]1(O)[C@H]2OC(=O)[C@@]1(C)O | 8.68
CCCCCCCC(=O)O[C@@H]1C(=O)C(C)=C2[C@H]1[C@@](C)(OC(C)=O)C[C@H](OC(=O)CCC(=O)Nc1ccc(C)c(N)c1)[C@@]1(O)[C@H]2OC(=O)[C@@]1(C)O | 5.04
CCCCCCCC(=O)O[C@@H]1C(=O)C(C)=C2[C@H]1[C@@](C)(OC(C)=O)C[C@H](OC(=O)CCCC(=O)O)[C@@]1(O)[C@H]2OC(=O)[C@@]1(C)O | 7.70
CCCCCCCC(=O)O[C@@H]1C(=O)C(C)=C2[C@H]1[C@@](C)(OC(C)=O)C[C@H](OC(=O)CCCCCCCCCCCNC(=O)CCC(N)C(=O)O)[C@@]1(O)[C@H]2OC(=O)[C@@]1(C)O (stereo not given in full) | 8.92

Target: T1, Sarcoplasmic/endoplasmic reticulum calcium ATPase 1
Assay: Inhibitory potency against sarco- endoplasmic reticulum calcium-ATPase in relative to thapsigargin (Experimental)
Target sequence in this assay (O14983 whole entry, looked up): as the sequence (O14983 whole entry) above

SMILES | RIC50
CCCCCCCC(=O)O[C@@H]1C(=O)C(C)=C2[C@H]1[C@@](C)(OC(C)=O)C[C@H](OC(=O)CCCCCCCCCCC(=O)O)[C@@]1(O)[C@H]2OC(=O)[C@@]1(C)O | 0.25
CCCCCCCC(=O)O[C@@H]1C(=O)C(C)=C2[C@H]1[C@@](C)(OC(C)=O)C[C@H](OC(=O)CCC(=O)Nc1ccc(C)c(N)c1)[C@@]1(O)[C@H]2OC(=O)[C@@]1(C)O | 0.004
CCCCCCCC(=O)O[C@@H]1C(=O)C(C)=C2[C@H]1[C@@](C)(OC(C)=O)C[C@H](OC(=O)CCCC(=O)O)[C@@]1(O)[C@H]2OC(=O)[C@@]1(C)O | 0.02
CCCCCCCC(=O)O[C@@H]1C(=O)C(C)=C2[C@H]1[C@@](C)(OC(C)=O)C[C@H](OC(=O)CCCCCCCCCCCNC(=O)CCC(N)C(=O)O)[C@@]1(O)[C@H]2OC(=O)[C@@]1(C)O (stereo not given in full) | 0.83

Target: T1, Sarcoplasmic/endoplasmic reticulum calcium ATPase 1
Assay: Inhibitory potency against sarco- endoplasmic reticulum calcium-ATPase in relative to thapsigargin by using SGB-LIE method
Outline: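 SGB-LIE computation with a surface generalized Born continuum solvent. SERCA coordinates came from one TG-bound monomer of PDB 1IWO, truncated to the transmembrane domain, lumen and the near-membrane cytoplasmic part. Histidine protonation was set to favour H-bonds. Ligands were superimposed on bound TG, with O-8 side chains in the hydrophobic channel. Vacuum minimisation held protein atoms fixed except nonpolar H. LIE parameters were fitted to experimental data for 20 training analogues.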
Target sequence in this assay (O14983 whole entry, looked up): as the sequence (O14983 whole entry) above

SMILES | RIC50
CCCCCCCC(=O)O[C@@H]1C(=O)C(C)=C2[C@H]1[C@@](C)(OC(C)=O)C[C@H](OC(=O)CCCCCCCCCCC(=O)O)[C@@]1(O)[C@H]2OC(=O)[C@@]1(C)O | 2.08
CCCCCCCC(=O)O[C@@H]1C(=O)C(C)=C2[C@H]1[C@@](C)(OC(C)=O)C[C@H](OC(=O)CCC(=O)Nc1ccc(C)c(N)c1)[C@@]1(O)[C@H]2OC(=O)[C@@]1(C)O | 0.0006
CCCCCCCC(=O)O[C@@H]1C(=O)C(C)=C2[C@H]1[C@@](C)(OC(C)=O)C[C@H](OC(=O)CCCC(=O)O)[C@@]1(O)[C@H]2OC(=O)[C@@]1(C)O | 0.31
CCCCCCCC(=O)O[C@@H]1C(=O)C(C)=C2[C@H]1[C@@](C)(OC(C)=O)C[C@H](OC(=O)CCCCCCCCCCCNC(=O)CCC(N)C(=O)O)[C@@]1(O)[C@H]2OC(=O)[C@@]1(C)O (stereo not given in full) | 5

Target: T1, Sarcoplasmic/endoplasmic reticulum calcium ATPase 1
Assay: Inhibitory potency against sarco- endoplasmic reticulum calcium-ATPase in relative to thapsigargin
Target sequence in this assay (O14983 whole entry, looked up): as the sequence (O14983 whole entry) above

SMILES | RIC50
C/C=C(/C)C(=O)O[C@H]1C(C)=C2[C@H]([C@@H]1OC(=O)CCCCCCC)[C@@](C)(OC(C)=O)C[C@@H](OC(=O)CCC)[C@@]1(O)[C@H]2OC(=O)[C@@]1(C)O | 0.0003
C/C=C(/C)C(=O)O[C@H]1C(C)=C2[C@H]([C@@H]1OC(=O)CCCCCCC)[C@@](C)(OC(C)=O)C[C@H](OC(=O)CCCCCCN)[C@@]1(O)[C@H]2O[C@H](O)[C@@]1(C)O | 0.011
C/C=C(/C)C(=O)O[C@H]1C(C)=C2[C@H]([C@@H]1OC(=O)CCCCC)[C@@](C)(OC(C)=O)C[C@H](OC(=O)CCC)[C@@]1(O)[C@H]2O[C@H]2OCO[C@]21C | 0.06
C/C=C(\C)C(=O)O[C@H]1C(C)=C2[C@H]([C@@H]1OC(=O)CCCCCCC)[C@@](C)(O)C[C@H](OC(=O)CCC)[C@@]1(O)[C@H]2OC(=O)[C@@]1(C)O | 0.02
C/C=C(/C)C(=O)O[C@H]1C(C)=C2[C@H]([C@@H]1OC(=O)CCCCCCC)[C@@](C)(OC(C)=O)C[C@H](OC(=O)CCc1ccc(N)cc1)[C@@]1(O)[C@H]2O[C@H](O)[C@@]1(C)O | 0.68
C/C=C(/C)C(=O)O[C@H]1C(C)=C2[C@H]([C@@H]1OC(=O)CCCCCCC)[C@@](C)(OC(C)=O)C[C@H](OC(=O)CCC)[C@@]1(O)[C@H]2O[C@H]2O[C@]21C | 0.186
C/C=C(/C)C(=O)O[C@H]1C(C)=C2[C@H]([C@@H]1OC(=O)CCCCC)[C@@](C)(OC(C)=O)C[C@H](OC(=O)CCC)[C@@]1(O)[C@H]2O[C@H]2O[C@H](OCC)O[C@]21C | 0.4
C/C=C(/C)C(=O)O[C@H]1C(C)=C2[C@H]([C@@H]1OC(=O)CCCCC)[C@@](C)(O)C[C@H](OC(=O)CCC)[C@@]1(O)[C@H]2O[C@H]2OC(C)(C)O[C@]21C | 0.002
C/C=C(/C)C(=O)O[C@H]1C(C)=C2[C@H]([C@@H]1OC(=O)CCCCCCC)[C@@](C)(OC(C)=O)C[C@H](OC(=O)CCC)[C@@]1(O)[C@H]2OC(=O)[C@@]1(C)O (stereo in doubt; form 1) | 1
C/C=C(/C)C(=O)O[C@H]1C(C)=C2[C@H]([C@@H]1OC(=O)CCCCCCC)[C@@](C)(OC(C)=O)C[C@H](OC(=O)c1ccc(N)cc1)[C@@]1(O)[C@H]2O[C@H](O)[C@@]1(C)O | 0.59
CCCCCCCCO[C@@H]1C(C)=C2[C@H]([C@@H]1OC(=O)CCCCCCC)[C@@](C)(OC(C)=O)C[C@H](OC(=O)CCC)[C@@]1(O)[C@H]2OC(=O)[C@@]1(C)O | 0.002
C/C=C(\C)C(=O)O[C@H]1C(C)=C2[C@H]([C@@H]1OC(=O)CCCCCCC)[C@@](C)(OC(C)=O)C[C@H](OC(=O)CCC)[C@@]1(O)[C@H]2OC(=O)[C@@]1(C)OC(C)=O | 0.4
C/C=C(/C)C(=O)O[C@H]1C(C)=C2[C@H]([C@@H]1OC(=O)CCCCCCC)[C@@](C)(OC(C)=O)C[C@H](OC(=O)CCCc1ccc(N)cc1)[C@@]1(O)[C@H]2O[C@H](O)[C@@]1(C)O | 0.6
C/C=C(\C)C(=O)O[C@H]1C(C)=C2[C@H]([C@@H]1OC(=O)CCCCCCC)[C@@](C)(OC(C)=O)C[C@H](OC(=O)CCC)[C@@]1(OC(C)=O)[C@H]2OC(=O)[C@@]1(C)OC(C)=O | 0.07
C/C=C(/C)C(=O)O[C@H]1C(C)=C2[C@H]([C@@H]1OC(=O)CCCCCCC)[C@@](C)(OC(C)=O)C[C@H](OC(=O)CCCCCCCCCCCN)[C@@]1(O)[C@H]2O[C@H](O)[C@@]1(C)O | 0.384
C/C=C(/C)C(=O)O[C@H]1C(C)=C2[C@H]([C@@H]1OC(=O)CCCCCCC)[C@@](C)(OC(C)=O)C[C@H](OC(=O)CCCCCCCCCCN)[C@@]1(O)[C@H]2O[C@H](O)[C@@]1(C)O | 0.333
C/C=C(/C)C(=O)O[C@H]1C(C)=C2[C@H]([C@@H]1OC(=O)CCCCCCC)[C@@](C)(OC(C)=O)C[C@H](OC(=O)CCCCCCCCCCCNC(=O)[C@@H](N)CO)[C@@]1(O)[C@H]2O[C@H](O)[C@@]1(C)O | 1.25
C/C=C(/C)C(=O)O[C@H]1C(C)=C2[C@H]([C@@H]1OC(=O)CCCCCCC)[C@@](C)(OC(C)=O)C[C@H](OC(=O)/C=C/c1ccc(N)cc1)[C@@]1(O)[C@H]2O[C@H](O)[C@@]1(C)O | 0.59
C/C=C(/C)C(=O)O[C@H]1C(C)=C2[C@H]([C@@H]1OC(=O)CCCCCCC)[C@@](C)(OC(C)=O)C[C@H](OC(=O)CCC)[C@@]1(O)[C@H]2OC(=O)[C@@]1(C)O (stereo in doubt; form 2) | 0.67

SMILES | RIC50
C/C=C(/C)C(=O)O[C@H]1C(C)=C2[C@H]([C@@H]1OC(=O)CCCCCCC)[C@@](C)(OC(C)=O)C[C@H](OC(=O)CCCCCN)[C@@]1(O)[C@H]2O[C@H](O)[C@@]1(C)O | 0.01
C/C=C(/C)C(=O)O[C@H]1C(C)=C2[C@H]([C@@H]1OC(=O)CCCCCCC)[C@@](C)(OC(C)=O)C[C@H](OC(=O)CCCCCCCN)[C@@]1(O)[C@H]2O[C@H](O)[C@@]1(C)O | 0.059
C/C=C(/C)C(=O)O[C@H]1C(C)=C2[C@H]([C@@H]1OC(=O)CCCCCCC)[C@@](C)(O)C[C@H](OC(=O)CCCCCCC)[C@@]1(O)[C@H]2OC(O)[C@@]1(C)O (stereo not given in full) | 0.08
C/C=C(/C)C(=O)O[C@H]1C(C)=C2[C@H]([C@@H]1OC(=O)CCCCC)[C@@](C)(OC(C)=O)C[C@H](OC(=O)CCC)[C@@]1(O)[C@H]2OC(=O)[C@@]1(C)O | 0.98
C/C=C(/C)C(=O)O[C@H]1C(C)=C2[C@H]([C@@H]1OC(=O)CCCCC)[C@@](C)(OC(C)=O)C[C@H](OC(=O)CCC)[C@@]1(O)[C@H]2O[C@@H](OCC)[C@@]1(C)O | 0.52
CCCCCCCC(=O)O[C@@H]1C(=O)C(C)=C2[C@H]1[C@@](C)(OC(C)=O)C[C@H](OC(=O)CCC)[C@@]1(O)[C@H]2OC(=O)[C@@]1(C)O | 0.015
C/C=C(/C)C(=O)O[C@H]1C(C)=C2[C@H]([C@@H]1OC(=O)CCCCCCC)[C@@](C)(OC(C)=O)C[C@H](OC(=O)CCc1ccc(NC(=O)OC(C)(C)C)cc1)[C@@]1(O)[C@H]2O[C@H](O)[C@@]1(C)O | 0.52
C/C=C(/C)C(=O)O[C@H]1C(C)=C2[C@H]([C@@H]1OC(=O)CCCCCCC)[C@@](C)(OC(C)=O)C[C@H](OC(=O)CCC(=O)Nc1ccc(C)c(N)c1)[C@@]1(O)[C@H]2O[C@H](O)[C@@]1(C)O | 0.003
C/C=C(/C)C(=O)O[C@H]1C(C)=C2[C@H]([C@@H]1OC(=O)CCCCCCC)[C@@](C)(OC(C)=O)C[C@H](OC(=O)CCCCCCCCCCCNC(=O)[C@H](C)N)[C@@]1(O)[C@H]2O[C@H](O)[C@@]1(C)O | 0.833
C/C=C(/C)C(=O)O[C@H]1C(C)=C2[C@H]([C@@H]1OC(=O)CCCCC)[C@@](C)(OC(C)=O)C[C@H](OC(=O)CCC)[C@@]1(O)[C@H]2O[C@H]2O[C@@H](OCC)O[C@]21C | 0.02
C/C=C(/C)C(=O)O[C@H]1C(C)=C2[C@H]([C@@H]1OC(=O)CCCCCCC)[C@@](C)(OC(C)=O)C[C@H](OC(=O)CCCCCC(=O)Nc1ccc(C)c(N)c1)[C@@]1(O)[C@H]2O[C@H](O)[C@@]1(C)O | 0.22
C/C=C(/C)C(=O)O[C@H]1C(C)=C2[C@H]([C@@H]1OC(=O)CCCCCCC)[C@@](C)(OC(C)=O)C[C@H](OC(=O)/C=C/c1ccc(NC(=O)OC(C)(C)C)cc1)[C@@]1(O)[C@H]2O[C@H](O)[C@@]1(C)O | 0.54
C/C=C(/C)C(=O)O[C@H]1C(C)=C2[C@H]([C@@H]1OC(=O)CCCCC)[C@@](C)(OC(C)=O)C[C@H](OC(=O)CCC)[C@@]1(O)[C@H]2O[C@H](OCC)[C@@]1(C)O | 0.85
C/C=C(\C)C(=O)O[C@H]1C(C)=C2[C@H]([C@@H]1OC(=O)CCCCCCC)[C@@](C)(OC(C)=O)C[C@H](OC(=O)CCC)[C@@]1(OC(C)=O)[C@H]2OC(=O)[C@@]1(C)O | 0.36
CCCCCCCC(=O)O[C@H]1[C@H]2C(=C(C)[C@@H]1OC(=O)CCCCCCC)[C@@H]1OC(=O)[C@@](C)(O)[C@@]1(O)[C@@H](OC(=O)CCC)C[C@]2(C)OC(C)=O | 0.09
C/C=C(/C)C(=O)O[C@H]1C(C)=C2[C@H]([C@@H]1O)[C@@](C)(O)C[C@H](OC(=O)CCC)[C@@]1(O)[C@H]2O[C@H]2OC(C)(C)O[C@]21C | 0.0002
C/C=C(/C)C(=O)O[C@H]1C(C)=C2[C@H]([C@@H]1OC(=O)CCCCCCC)[C@@](C)(OC(C)=O)C[C@H](O)[C@@]1(O)[C@H]2O[C@H](O)[C@@]1(C)O | 0.19
C/C=C(/C)C(=O)O[C@H]1C(C)=C2[C@H]([C@@H]1OC(=O)CCCCCCC)[C@@](C)(OC(C)=O)C[C@H](OC(=O)CCCCCCCCCCCNC(=O)[C@@H](N)CC(C)C)[C@@]1(O)[C@H]2O[C@H](O)[C@@]1(C)O | 0.294
C/C=C(/C)C(=O)O[C@H]1C(C)=C2[C@H]([C@@H]1OC(=O)CCCCCCC)[C@@](C)(OC(C)=O)C[C@H](OC(=O)CCCCCNC(=O)[C@@H](N)CC(C)C)[C@@]1(O)[C@H]2O[C@H](O)[C@@]1(C)O | 0.004
